Laboratory results reported in ChEMBL document CHEMBL2062525, “Substituted 3-(5-imidazo[2,1-b]thiazolylmethylene)-2-indolinones and analogues: synthesis, cytotoxic activity, and study of the mechanism of action” (J Med Chem, 2012).

How the values were obtained:
[1] = Cytotoxicity against human leukemia cells after 48 hrs; assay type: functional; conditions: Leukemia cell
Outline: (§1)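 NCI 60-cell panel (subpanels include leukemia and prostate). […] Percent growth relative to untreated control; some repeats averaged over two experiments.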

NSCLC = experiment: Cytotoxicity against human NSCLC cells after 48 hrs; assay type: functional
Outline: (§2)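 NCI 60-cell panel subpanel lines; compounds first screened at a single 10−5 M, then those passing threshold tested in five-concentration assay over 10−9 to 10−4 M (some to 10−3 M), 48 h exposure. Growth relative to untreated control measured as cell protein; GI50, TGI and LC50 derived; some values are means of two experiments.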

[2] = Cytotoxicity against human COLON cells after 48 hrs; assay type: functional; outline: as §2
[3] = Cytotoxicity against human CNS cancer cells after 48 hrs; assay type: functional; conditions: Cancer cell lines; outline: as §2
[4] = Cytotoxicity against human melanoma cells after 48 hrs; assay type: functional; conditions: Melanoma cell; for CC50: read-out: LC50 (the source's name); outline: as §2
[5] = Cytotoxicity against human ovarian cancer cells after 48 hrs; assay type: functional; conditions: Cancer cell lines; outline: as §2
[6] = Cytotoxicity against human renal cancer cells after 48 hrs; assay type: functional; conditions: Cancer cell lines; outline: as §2
[7] = Cytotoxicity against human prostate cancer cells after 48 hrs; assay type: functional; conditions: Cancer cell lines; outline: as §1
[8] = Cytotoxicity against human breast cancer cells after 48 hrs; assay type: functional; conditions: Cancer cell lines; outline: as §2
[9] = Inhibition of bovine brain tubulin assembly after 20 mins; set-up: species or system Bos taurus
Bos taurus = species on record: Bos taurus; experiment: Displacement of [3H]colchicine from bovine brain tubulin at 5 uM after 10 mins

COc1nc2sccn2c1C=C1C(=O)Nc2ccc(F)cc21 (mixture of isomers)
GI50 [1]: 3.39 µM
GI50 (NSCLC): 6.03 µM
TGI (NSCLC): 66.1 µM
GI50 [2]: 3.16 µM
TGI [2]: 61.7 µM
GI50 [3]: 6.46 µM
TGI [3]: 42.7 µM
GI50 [4]: 6.03 µM
TGI [4]: 47.9 µM
GI50 [5]: 5.62 µM
TGI [5]: 44.7 µM
GI50 [6]: 6.76 µM
TGI [6]: 47.9 µM
GI50 [7]: 12 µM
TGI [7]: 93.3 µM
GI50 [8]: 2.88 µM
TGI [8]: 51.3 µM

Cc1ccc(-c2nc3sc(C)cn3c2/C=C2/C(=O)N(C)c3ccccc32)cc1
GI50 [1]: 7.08 µM
TGI [1]: 63.1 µM
GI50 (NSCLC): 24 µM
TGI (NSCLC): 89.1 µM
GI50 [2]: 20.4 µM
GI50 [3]: 19.1 µM
TGI [3]: 75.9 µM
GI50 [4]: 17.4 µM
TGI [4]: 87.1 µM
GI50 [5]: 32.4 µM
TGI [5]: 89.1 µM
GI50 [6]: 15.1 µM
TGI [6]: 85.1 µM
GI50 [7]: 6.46 µM
GI50 [8]: 13.5 µM
TGI [8]: 75.9 µM

COc1ccc2c(c1)/C(=C\c1c(-c3ccc(Cl)cc3)nc3sc(C)nn13)C(=O)N2
GI50 [3]: 69.2 µM
GI50 [6]: 81.3 µM
GI50 [8]: 95.5 µM

COc1nc2sccn2c1/C=C1/C(=O)Nc2ccc(Cl)cc21
GI50 [1]: 1.32 µM
TGI [1]: 26.3 µM
GI50 (NSCLC): 4.27 µM
TGI (NSCLC): 89.1 µM
GI50 [2]: 1.41 µM
TGI [2]: 64.6 µM
GI50 [3]: 3.31 µM
TGI [3]: 40.7 µM
GI50 [4]: 3.72 µM
TGI [4]: 40.7 µM
GI50 [5]: 3.47 µM
TGI [5]: 46.8 µM
GI50 [6]: 3.31 µM
TGI [6]: 58.9 µM
GI50 [7]: 3.98 µM
TGI [7]: 81.3 µM
GI50 [8]: 2.45 µM
TGI [8]: 74.1 µM

COc1ccc2c(c1)C(=Cc1c(OC)nc3sccn13)C(=O)N2C (mixture of isomers)
GI50 [1]: 0.16 µM
LC50 (concentration killing 50% of cells) [1]: 79.4 µM
GI50 (NSCLC): 1.02 µM
TGI (NSCLC): 58.9 µM
GI50 [2]: 0.35 µM
LC50 (concentration giving 50% net cell kill) [2]: 87.1 µM
TGI [2]: 24 µM
GI50 [3]: 0.38 µM
TGI [3]: 18.6 µM
GI50 [4]: 0.79 µM
TGI [4]: 72.4 µM
CC50 [4]: 91.2 µM
GI50 [5]: 0.63 µM
TGI [5]: 31.6 µM
GI50 [6]: 0.71 µM
TGI [6]: 53.7 µM
GI50 [7]: 0.55 µM
GI50 [8]: 0.49 µM
TGI [8]: 49 µM
IC50 [9]: 3.8 µM
inhibition (Bos taurus): 45%

O=C1Nc2cc(Cl)ccc2C1=Cc1c(-c2ccccn2)nc2sccn12 (mixture of isomers)
GI50 [1]: 0.06 µM
TGI [1]: 4.57 µM
GI50 (NSCLC): 0.33 µM
LC50 (NSCLC): 49 µM
TGI (NSCLC): 28.8 µM
GI50 [2]: 0.11 µM
LC50 (concentration giving 50% net cell kill) [2]: 46.8 µM
TGI [2]: 21.9 µM
GI50 [3]: 0.17 µM
LC50 [3]: 38 µM
TGI [3]: 6.03 µM
GI50 [4]: 0.12 µM
TGI [4]: 15.1 µM
CC50 [4]: 38.9 µM
GI50 [5]: 0.27 µM
LC50 (concentration killing 50% of starting cells) [5]: 36.3 µM
TGI [5]: 11.5 µM
GI50 [6]: 0.25 µM
TGI [6]: 15.8 µM
CC50 ([6]; read-out: LC50 (the source's name)): 42.7 µM
GI50 [7]: 0.15 µM
TGI [7]: 31.6 µM
GI50 [8]: 0.21 µM
LC50 [8]: 46.8 µM
TGI [8]: 12.6 µM
IC50 [9]: 9.3 µM
inhibition (Bos taurus): 48%

Cc1cn2c(/C=C3/C(=O)Nc4cc(Cl)ccc43)c(C)nc2s1
GI50 [1]: 1.07 µM
TGI [1]: 37.1 µM
GI50 (NSCLC): 2.29 µM
GI50 [2]: 0.98 µM
TGI [2]: 66.1 µM
GI50 [3]: 2.4 µM
TGI [3]: 25.7 µM
GI50 [4]: 1.58 µM
TGI [4]: 57.5 µM
GI50 [5]: 7.41 µM
GI50 [6]: 4.79 µM
TGI [6]: 70.8 µM
GI50 [7]: 2.29 µM
GI50 [8]: 1.2 µM
TGI [8]: 15.8 µM

O=C1Nc2ccccc2/C1=C\c1c(-c2ccccn2)nc2sccn12
GI50 [1]: 0.35 µM
TGI [1]: 14.8 µM
GI50 (NSCLC): 1.58 µM
TGI (NSCLC): 70.8 µM
GI50 [2]: 0.49 µM
TGI [2]: 52.5 µM
GI50 [3]: 0.81 µM
LC50 [3]: 89.1 µM
TGI [3]: 20.9 µM
GI50 [4]: 2.45 µM
TGI [4]: 91.2 µM
GI50 [5]: 2.88 µM
LC50 (concentration killing 50% of starting cells) [5]: 91.2 µM
TGI [5]: 37.1 µM
GI50 [6]: 2.34 µM
TGI [6]: 95.5 µM
GI50 [7]: 1.02 µM
GI50 [8]: 0.59 µM
TGI [8]: 36.3 µM

COc1ccc2c(c1)/C(=C\c1c(-c3ccc(C)cc3)nc3sc(C)cn13)C(=O)N2C
GI50 [1]: 4.37 µM
TGI [1]: 56.2 µM
GI50 (NSCLC): 14.8 µM
TGI (NSCLC): 85.1 µM
GI50 [2]: 6.03 µM
TGI [2]: 33.1 µM
GI50 [3]: 39.8 µM
GI50 [4]: 52.5 µM
GI50 [5]: 56.2 µM
GI50 [6]: 4.79 µM
TGI [6]: 70.8 µM
GI50 [7]: 5.37 µM
GI50 [8]: 12.9 µM
TGI [8]: 72.4 µM
